Compounds with a hit are over-represented: about 3% of the library has one in this group of screens.
KLK7 zymogen act – proKLK7 (human) activation, primary screen | AID 652039 | activation, % at 7 µM | actives 0.9% (n = 370,000) | purified proKLK7, EDANS-DABCYL substrate fluorescence; 100% is mature enzyme control, 0% vehicle;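 active = activation above the mean of all tested compounds plus 3 SD, computed per campaign excluding outliers beyond control limits, cut at about 13% in these data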
NRP1-CendR mod – modulators of CendR peptide binding to human neuropilin-1; FAM-RPARPAR peptide binding to NRP-1, fluorescence polarization; inhibition, % at 25 µM; actives 0.85% (n = 360,000);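 active = inhibition or corrected inhibition above about 18%, plus a signal ratio from 0.5 to 1.5, limit read from the data, passing the limit was not always enough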
PLCg1 inh – PLC-gamma1 (human) inhibition, primary screen; inhibition, % at 12.2 µM; AID 720700; purified PLC-gamma1, fluorogenic substrate, fluorescence; P19174; actives 0.84% (n = 370,000); in the data active = inhibition above about 9.5%
DDE Tn6 FP inh – inhibitors of Tn6 peptide binding to human fibrin DD(E) | P02675 | Fibrin DD(E) TRITC-Tn6 fluorescence polarization displacement | inhibition, % at 8.3 µM | actives 0.21% (n = 370,000) | AID 720509;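 active = inhibition above a per-campaign cutoff: mean of compounds within control limits plus 3 SD, cut at about 15% in these data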;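 also: 0% = median of all compound wells on the plate and 100% = blocking peptide control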
Tn7 DDE FP – inhibitors of Tn7 peptide binding to human fibrin DD(E); AID 720508; FP displacement of FITC-Tn7 peptide from fibrin DD(E); 0% = median of compound wells per plate; inhibition, % at 8.3 µM; P02675; actives 0.13% (n = 370,000);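 active = inhibition above the mean of compounds falling within the control limits plus 3 SD of them, cut at about 14% in these data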;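 also: 0% = plate median of compound wells and 100% = 10 µM Aha-Tn7 peptide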
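Test system: human clot-derived fibrin DD(E) complex / Quantity: 2 µM final DD(E) protein / Incubation: 10 min plus 3 h, room temperature / Measured by: fluorescence polarization / Benchmarks: high control of 10 µM Aha-Tn7 peptide / Replicates: singlicate testing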
PLC-beta3 inh – blocks human PLC-beta3 enzyme activity | actives 0.18% (n = 370,000) | Q01970 | Purified PLC-beta3, fluorogenic substrate, fluorescence | inhibition, % at 12.2 µM | AID 720704; in the data active = inhibition above about 11%;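 also: 0% = median of compound wells on plate and 100% = full blocker control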
Target sequence (Q01970 whole entry, looked up): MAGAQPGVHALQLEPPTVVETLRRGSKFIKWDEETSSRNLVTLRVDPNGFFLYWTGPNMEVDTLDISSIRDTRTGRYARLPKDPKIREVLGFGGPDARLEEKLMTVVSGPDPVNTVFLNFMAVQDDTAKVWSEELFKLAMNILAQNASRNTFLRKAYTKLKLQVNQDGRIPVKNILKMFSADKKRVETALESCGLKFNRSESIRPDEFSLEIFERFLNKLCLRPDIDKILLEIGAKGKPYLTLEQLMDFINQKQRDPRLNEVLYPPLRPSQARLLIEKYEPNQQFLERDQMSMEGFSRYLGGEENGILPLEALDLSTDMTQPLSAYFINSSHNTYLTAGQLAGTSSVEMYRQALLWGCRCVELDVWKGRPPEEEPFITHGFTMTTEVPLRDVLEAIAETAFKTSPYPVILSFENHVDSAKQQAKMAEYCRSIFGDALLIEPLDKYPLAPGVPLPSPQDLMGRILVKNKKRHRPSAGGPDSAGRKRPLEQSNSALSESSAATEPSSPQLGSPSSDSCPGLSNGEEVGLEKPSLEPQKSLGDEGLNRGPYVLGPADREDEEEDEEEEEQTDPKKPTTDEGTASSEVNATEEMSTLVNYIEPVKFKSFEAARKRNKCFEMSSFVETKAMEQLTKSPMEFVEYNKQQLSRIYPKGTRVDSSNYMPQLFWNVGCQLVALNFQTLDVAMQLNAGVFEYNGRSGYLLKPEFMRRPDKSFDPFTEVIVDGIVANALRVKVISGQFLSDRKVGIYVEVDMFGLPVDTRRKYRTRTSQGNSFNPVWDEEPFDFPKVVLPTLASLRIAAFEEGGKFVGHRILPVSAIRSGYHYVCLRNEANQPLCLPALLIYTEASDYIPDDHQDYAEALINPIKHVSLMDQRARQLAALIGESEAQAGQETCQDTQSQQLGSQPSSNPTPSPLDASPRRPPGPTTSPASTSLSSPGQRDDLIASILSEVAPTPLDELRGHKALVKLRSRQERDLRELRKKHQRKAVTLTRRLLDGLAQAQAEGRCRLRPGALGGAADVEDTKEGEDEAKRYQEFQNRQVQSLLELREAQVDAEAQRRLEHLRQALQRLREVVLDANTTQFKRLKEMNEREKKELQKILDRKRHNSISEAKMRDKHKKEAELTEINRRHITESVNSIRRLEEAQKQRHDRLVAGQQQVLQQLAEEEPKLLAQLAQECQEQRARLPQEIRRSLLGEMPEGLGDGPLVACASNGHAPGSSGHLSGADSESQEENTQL
KLK7 act conf – confirmation of human kallikrein-7 zymogen activators. shares compounds with KLK7 zymogen act. purified proKLK7, EDANS-DABCYL substrate fluorescence; scaled: vehicle 0, mature enzyme 100. activation, % at 7 µM. actives 68% (n = 3,200). AID 686949;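 active = activation, as change over the incubation, above the mean of all tested compounds plus 3 SD, cut at about 13% in these data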
EDANS interfere – fluorescence interference counter-screen for KLK7 activators; shares compounds with KLK7 zymogen act; activation, % at 7 µM; actives 80% (n = 3,200); EDANS-DABCYL substrate fluorescence interference, no enzyme, 4 h; solvent 0%, active enzyme control 100%;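 active = activation above the all-compound mean plus 3 SD, ignoring values outside control-based bounds, cut at about 4.8% in these data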;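 also: value is the 4 h activation minus the activation read at time zero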
Numbers without * were called inactive.

For O=c1c(-c2ccccc2)coc2c(CN3CCCCC3)c(O)ccc12 the results were KLK7 zymogen act 38*, NRP1-CendR mod 14, PLCg1 inh inactive, DDE Tn6 FP inh -4, Tn7 DDE FP -3, PLC-beta3 inh inactive, KLK7 act conf 65* and EDANS interfere 63*.
For CCc1cc2c(=O)nc3n(c2s1)Cc1ccccc1/C3=C(/O)c1ccc(F)cc1 the results were KLK7 zymogen act 23*, NRP1-CendR mod -106, PLCg1 inh inactive, DDE Tn6 FP inh 2, Tn7 DDE FP 6, PLC-beta3 inh inactive, KLK7 act conf 65* and EDANS interfere 68*.
For Cc1ccc(NC(=O)CSCC(=O)OCc2cc(=O)oc3cc(O)ccc23)c(C)c1 the results were KLK7 zymogen act 468*, NRP1-CendR mod -4, PLCg1 inh inactive, DDE Tn6 FP inh 7, Tn7 DDE FP -2, PLC-beta3 inh inactive, KLK7 act conf 288* and EDANS interfere 306*.
`Cc1cc(C)n2c(Nc3ccc4c(c3)OCCO4)c(-c3cc4ccccc4o3)nc2n1` gave KLK7 zymogen act -27, NRP1-CendR mod -12, PLCg1 inh -172, DDE Tn6 FP inh 0, Tn7 DDE FP 0 and PLC-beta3 inh -237.
CCCCCCn1c(=O)[nH]c2nc3cc(N)ccc3nc2c1=O was read as KLK7 zymogen act 14*, PLCg1 inh inactive, DDE Tn6 FP inh -3, Tn7 DDE FP -5, PLC-beta3 inh inactive, KLK7 act conf 19* and EDANS interfere 20*.
For COc1ccc(/C=N/N2CCN(c3ccc(Cl)cc3)CC2)cc1 the results were KLK7 zymogen act 0, NRP1-CendR mod -3, PLCg1 inh 0, DDE Tn6 FP inh 1, Tn7 DDE FP 3 and PLC-beta3 inh -2.
For CSc1ccc(/C=C/C(=O)OCC(=O)NC(C)C)cc1 the results were KLK7 zymogen act 22*, NRP1-CendR mod -4, PLCg1 inh -405, DDE Tn6 FP inh 2, Tn7 DDE FP 9, PLC-beta3 inh -420, KLK7 act conf 17* and EDANS interfere 18*.
`Oc1[nH]c2ccccc2c1C1=NCCCC1` gave KLK7 zymogen act -1, NRP1-CendR mod -2, PLCg1 inh 5, DDE Tn6 FP inh -1, Tn7 DDE FP -1 and PLC-beta3 inh 1.
COP(=O)(O)C[C@@H]1CCc2cc(C)cc([C@H](CC(C)C)NC(=O)OCc3ccccc3)c2O1 was read as KLK7 zymogen act 2, PLCg1 inh -14, DDE Tn6 FP inh -2, Tn7 DDE FP 0 and PLC-beta3 inh -21.
For Cc1nn(-c2ccccc2)c2sc(C(=O)NC3CCCCCCC3)cc12 the results were KLK7 zymogen act 0, PLCg1 inh 2, DDE Tn6 FP inh -6, Tn7 DDE FP -2 and PLC-beta3 inh 4.
`CCCCOCCCNC(=O)c1ccc(OC)cc1` gave KLK7 zymogen act 0, NRP1-CendR mod 3, PLCg1 inh 3, DDE Tn6 FP inh 5, Tn7 DDE FP 5 and PLC-beta3 inh -3.
`CCN(CC)c1nc2ccccc2nc1C(C#N)C(=O)NCCCOC` (stereo unspecified) gave KLK7 zymogen act 14*, NRP1-CendR mod -20, PLCg1 inh -355, DDE Tn6 FP inh -1, Tn7 DDE FP 0, PLC-beta3 inh -438, KLK7 act conf 33* and EDANS interfere 37*.
`Cc1ccccc1S(=O)(=O)NCc1cccnc1` gave KLK7 zymogen act -1, NRP1-CendR mod 4, PLCg1 inh -2, DDE Tn6 FP inh 2, Tn7 DDE FP 0 and PLC-beta3 inh 3.
For COc1ccc(N2CCN(CCNS(=O)(=O)c3ccc(F)cc3)CC2)cc1 the results were KLK7 zymogen act 0, PLCg1 inh -2, DDE Tn6 FP inh 6, Tn7 DDE FP 7 and PLC-beta3 inh 0.
`O=C(O)c1ccccc1/C=N/NC(=O)c1cc(-c2ccco2)nc2ccccc12` gave KLK7 zymogen act 15*, NRP1-CendR mod -55, PLCg1 inh -368, DDE Tn6 FP inh 4, Tn7 DDE FP 7, PLC-beta3 inh inactive, KLK7 act conf 29* and EDANS interfere 31*.
For CCCc1cc(=O)oc2c3c(cc(OCC(=O)NCC4CCC(C(=O)O)CC4)c12)OC(C)(C)CC3 (stereo unspecified) the results were KLK7 zymogen act -2, NRP1-CendR mod -3, PLCg1 inh -168, DDE Tn6 FP inh -3, Tn7 DDE FP 5 and PLC-beta3 inh -229.
`O=C(NCCc1nc2ccccc2n1CCOc1ccc2cccnc2c1)C1CCCCC1` gave PLCg1 inh 3, DDE Tn6 FP inh -7, Tn7 DDE FP 6 and PLC-beta3 inh 3.
Cc1cccc(NC(=O)c2cc3c(=O)n4ccccc4nc3s2)c1 was read as KLK7 zymogen act 1, NRP1-CendR mod -6, PLCg1 inh -92, DDE Tn6 FP inh -2, Tn7 DDE FP 2 and PLC-beta3 inh -121.
`CC(C)=CCn1c2ccc(NC(=S)NC3CC3)cc2c(=O)n1C` gave KLK7 zymogen act 18*, NRP1-CendR mod -4, PLCg1 inh -497, DDE Tn6 FP inh -6, Tn7 DDE FP -4, PLC-beta3 inh inactive, KLK7 act conf 14* and EDANS interfere 14*.
Cc1cc(=O)oc2cc(NC(=O)c3c(Cl)cnn3C)ccc12 was read as KLK7 zymogen act 0, NRP1-CendR mod 7, PLCg1 inh -6, DDE Tn6 FP inh 2, Tn7 DDE FP -6 and PLC-beta3 inh -11.
O=C1OCC2=C1C(c1ccc(Cl)cc1)CC(=O)N2c1ccc(F)cc1 (stereo unspecified) was read as KLK7 zymogen act 0, NRP1-CendR mod -1, PLCg1 inh -1, DDE Tn6 FP inh 7, Tn7 DDE FP 0 and PLC-beta3 inh -4.
For Nc1cccc2c1C(=O)N(CCOc1ccccc1F)C2=O the results were KLK7 zymogen act 47*, NRP1-CendR mod 11, PLCg1 inh inactive, DDE Tn6 FP inh -1, Tn7 DDE FP -3, PLC-beta3 inh inactive, KLK7 act conf 72* and EDANS interfere 78*.
Screening COC(=O)c1cc2c(c3c4cc(OC)ccc4n(S(=O)(=O)c4ccc(OC)cc4)c13)C(=O)N(Cc1ccccc1)C2 returned KLK7 zymogen act -3, PLCg1 inh -62, DDE Tn6 FP inh -7, Tn7 DDE FP -5 and PLC-beta3 inh -78.
